Consider two molecules from publication PMC11865470 (Communications Biology, 2025).

Assay type in all cases: cell-based
For experiment [1], the target named is Otop1 channels (Mus musculus, UniProt Q80VM9). Kind of experiment: patch-clamp, pH 8.5-evoked Otop1 currents with preincubated HIMOP. To be noted: 10 μM, preincubated at pH 7.4 for 2 min; 0 mV. In short, it runs like this: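 Mouse Otop1 was expressed with EGFP in PAC-knockout HEK293T cells and whole-cell recorded with Cs-aspartate pipette solution (pH 7.3). Test compound was preincubated with cells at pH 7.4 (NMDG-Cl bath, 10 mM HEPES) for 2 min, then pH 8.5 stimulus applied (NMDG-Cl bath, 10 mM Tris).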
In general terms: Patch clamp records ionic current or voltage across a cell membrane.

For experiment [2], the target named is T1, mouse Otop1 (mOtop1) channels (Mus musculus, UniProt Q80VM9).
T1 sequence (Q80VM9 1-600): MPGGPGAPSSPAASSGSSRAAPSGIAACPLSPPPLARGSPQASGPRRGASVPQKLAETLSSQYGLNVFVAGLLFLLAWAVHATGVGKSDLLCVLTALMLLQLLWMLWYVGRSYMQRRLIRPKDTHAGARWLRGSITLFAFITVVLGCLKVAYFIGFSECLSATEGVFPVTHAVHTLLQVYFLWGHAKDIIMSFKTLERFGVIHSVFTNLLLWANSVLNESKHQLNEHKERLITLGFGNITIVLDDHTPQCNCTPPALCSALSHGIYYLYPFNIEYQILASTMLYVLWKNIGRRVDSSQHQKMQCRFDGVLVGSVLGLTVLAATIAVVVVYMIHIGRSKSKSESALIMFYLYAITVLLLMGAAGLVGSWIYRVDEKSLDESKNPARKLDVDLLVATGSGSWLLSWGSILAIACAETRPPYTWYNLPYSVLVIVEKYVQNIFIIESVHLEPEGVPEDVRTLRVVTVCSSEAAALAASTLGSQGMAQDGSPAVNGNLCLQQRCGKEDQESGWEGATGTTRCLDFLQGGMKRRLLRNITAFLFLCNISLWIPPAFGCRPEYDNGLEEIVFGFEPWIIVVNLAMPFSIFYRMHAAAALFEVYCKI
Kind of experiment: whole-cell patch-clamp, peak currents: current density and "on-cell" analysis. To be noted: for effect on mOtop1 current density: 10 μM.

Experiment [3] has as its target mOtop1 T240A (Mus musculus, UniProt Q80VM9, T240A). Nature of the experiment: patch-clamp, mOtop1 mutant. Conditions: 10 μM; pH 5.5. In short, it runs like this:
(§1)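 Alanine-substituted mOtop1 mutants were co-transfected (2.5 μg channel plus 0.5 μg EGFP plasmid, Lipofectamine 2000) into PAC-knockout HEK293T cells. Whole-cell recording 16–24 h after seeding on PLL coverslips. Pipette (mM): 120 Cs-aspartate, 15 CsCl, 2 Mg-ATP, 5 EGTA, 2.4 CaCl2, 10 HEPES, pH 7.3. Bath (mM): 160 NMDG-Cl, 2 CaCl2, 10 MES, pH 5.5, with 10 μM test compound. Response compared with wild-type mOtop1.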

The target in experiment [4] is mOtop1 T233A (Mus musculus, UniProt Q80VM9, T233A). Kind of experiment: patch-clamp, mOtop1 mutant. To be noted: 10 μM; pH 5.5. In outline: as §1
Experiment [5] deals with mOtop1 R554K (Mus musculus, UniProt Q80VM9, R554K). Kind of experiment: patch-clamp, mOtop1 mutant. To be noted: Fig 5G, H.
The target of experiment [6] is T1, mouse Otop1 (mOtop1) channels. To be noted: 10 μM MFaN; pH 5.5.
Experiment [7] deals with mOtop1 R554N (Mus musculus, UniProt Q80VM9, R554N). Kind of experiment: patch-clamp, mOtop1 mutant. Conditions: Fig 5G, H.
Experiment [8] has as its target mOtop1 D244A (Mus musculus, UniProt Q80VM9, D244A). Nature of the experiment: patch-clamp, mOtop1 mutant. Conditions: 10 μM; pH 5.5. In short, it runs like this: as §1
Experiment [9] concerns the target mOtop1 I239A (Mus musculus, UniProt Q80VM9, I239A). Kind of experiment: patch-clamp, mOtop1 mutant. To be noted: 10 μM; pH 5.5. In short, it runs like this: as §1
In experiment [10] the target is mOtop1 R554E (Mus musculus, UniProt Q80VM9, R554E). Kind of experiment: patch-clamp, mOtop1 mutant. To be noted: Fig 5G, H.
In experiment [11] the target is mOtop1 L243A (Mus musculus, UniProt Q80VM9, L243A). Nature of the experiment: patch-clamp, mOtop1 mutant. To be noted: 10 μM; pH 5.5. In short, it runs like this:
as §1

For experiment [12], the target named is T1, mouse Otop1 (mOtop1) channels. Nature of the experiment: reversal potential. Conditions: 10 μM; pH 5.5; bath NMDG+, Na+, K+ or Cs+.
In experiment [13] the target is mOtop1 R554H (Mus musculus, UniProt Q80VM9, R554H). Nature of the experiment: patch-clamp, mOtop1 mutant. To be noted: Fig 5G, H.
The target of experiment [14] is mOtop1 H246A (Mus musculus, UniProt Q80VM9, H246A). Nature of the experiment: patch-clamp, mOtop1 mutant. Conditions: 10 μM; pH 5.5. In short, it runs like this: as §1
Experiment [15] has as its target mOtop1 E229A (Mus musculus, UniProt Q80VM9, E229A). Nature of the experiment: patch-clamp, mOtop1 mutant. Conditions: 10 μM; pH 5.5. In short, it runs like this: as §1
Experiment [16] has as its target mOtop1 D245A (Mus musculus, UniProt Q80VM9, D245A). Nature of the experiment: patch-clamp, mOtop1 mutant. Conditions: 10 μM; pH 5.5. In outline: as §1
In experiment [17] the target is mOtop1 R554Q (Mus musculus, UniProt Q80VM9, R554Q). Nature of the experiment: patch-clamp, mOtop1 mutant. Conditions: Fig 5G, H.

SMILES strings stand for the structures.

mOtop1 E229A, sequence (Q80VM9 whole entry E229A): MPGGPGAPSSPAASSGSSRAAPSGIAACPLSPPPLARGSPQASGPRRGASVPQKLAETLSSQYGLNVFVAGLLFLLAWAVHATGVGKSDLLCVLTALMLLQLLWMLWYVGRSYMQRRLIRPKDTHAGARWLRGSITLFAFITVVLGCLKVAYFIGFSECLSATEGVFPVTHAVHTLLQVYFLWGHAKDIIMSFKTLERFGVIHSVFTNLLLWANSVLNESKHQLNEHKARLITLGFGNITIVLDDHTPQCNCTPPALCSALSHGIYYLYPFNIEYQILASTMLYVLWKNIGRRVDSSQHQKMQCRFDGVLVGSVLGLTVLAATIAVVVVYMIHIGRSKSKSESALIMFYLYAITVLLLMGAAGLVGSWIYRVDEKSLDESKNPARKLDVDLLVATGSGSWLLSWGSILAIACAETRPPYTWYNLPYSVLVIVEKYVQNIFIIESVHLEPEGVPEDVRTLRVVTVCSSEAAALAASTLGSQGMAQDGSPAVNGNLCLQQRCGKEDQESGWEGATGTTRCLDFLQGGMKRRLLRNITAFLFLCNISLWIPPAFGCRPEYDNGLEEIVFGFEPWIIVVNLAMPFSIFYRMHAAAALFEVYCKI
mOtop1 R554N, sequence (Q80VM9 whole entry R554N): as the sequence (Q80VM9 whole entry E229A) above, with A229E, R554N counted along it
mOtop1 R554K, sequence (Q80VM9 whole entry R554K): as the sequence (Q80VM9 whole entry E229A) above, with A229E, R554K counted along it
mOtop1 T233A, sequence (Q80VM9 whole entry T233A): as the sequence (Q80VM9 whole entry E229A) above, with A229E, T233A counted along it
mOtop1 R554E, sequence (Q80VM9 whole entry R554E): as the sequence (Q80VM9 whole entry E229A) above, with A229E, R554E counted along it
mOtop1 T240A, sequence (Q80VM9 whole entry T240A): as the sequence (Q80VM9 whole entry E229A) above, with A229E, T240A counted along it
mOtop1 R554Q, sequence (Q80VM9 whole entry R554Q): as the sequence (Q80VM9 whole entry E229A) above, with A229E, R554Q counted along it
mOtop1 L243A, sequence (Q80VM9 whole entry L243A): as the sequence (Q80VM9 whole entry E229A) above, with A229E, L243A counted along it
mOtop1 H246A, sequence (Q80VM9 whole entry H246A): as the sequence (Q80VM9 whole entry E229A) above, with A229E, H246A counted along it
mOtop1 I239A, sequence (Q80VM9 whole entry I239A): as the sequence (Q80VM9 whole entry E229A) above, with A229E, I239A counted along it
mOtop1 D244A, sequence (Q80VM9 whole entry D244A): as the sequence (Q80VM9 whole entry E229A) above, with A229E, D244A counted along it
mOtop1 D245A, sequence (Q80VM9 whole entry D245A): as the sequence (Q80VM9 whole entry E229A) above, with A229E, D245A counted along it
mOtop1 R554H, sequence (Q80VM9 whole entry R554H): as the sequence (Q80VM9 whole entry E229A) above, with A229E, R554H counted along it

Consider `CC(C)c1noc2ncc(C(=O)c3ccccc3O)cc12` [HIMOP, (2-hydroxyphenyl)-(3-propan-2-yl-5-isoxazolo[5,4-b]pyridinyl)methanone], for which the “effect on pH 8.5-evoked Otop1 currents” value in experiment [1] is “significantly enhanced”.

What is called EC50 is the concentration at which the effect is half-maximal. Low values mean an effect from little substance, high ones a need for much substance. Regarding `Cc1ccc(C(=O)Nc2ccc3ccccc3c2)o1` [MFaN, 5-methyl-N-2-naphthyl-2-furamide], the concentration giving a half-maximal response (EC50) in experiment [2] was 9.2 ± 0.6 µM. Also, the “effect on mOtop1 current density” value in experiment [2] (pH 5.5, Fig 4A) is given as “significantly increased”; in experiment [2] (pHs ranging from 4.5 to 6.0), “significantly increased”. The “response of mutant to MFaN compared to wild-type mOtop1” value in experiment [3] is reported as “markedly reduced”; in experiment [4], “markedly reduced”; in experiment [8] it was “markedly reduced”; in experiment [9], “markedly reduced”; in [11], “significantly enhanced”; in experiment [14], “significantly enhanced”. In addition, the “response of mutant to MFaN compared to wild-type mOtop1” value in experiment [15] and in experiment [16] was “significantly enhanced” in each case. Moreover, the “effect of mutation on MFaN's potentiation effect vs WT mOtop1” value in [5] is listed as “did not affect”; in experiment [7] it was “eliminated”; in [10], “eliminated”; in experiment [13], “reduced”; in experiment [17], “eliminated”. Moreover, the “effect on inhibition of mOtop1 by Zn2+” value in [6] is “without affecting”. Also, the “effect on Vrev of the mOtop1 channel” value in [12] is “did not change”.
